Test results reported in ChEMBL document CHEMBL3244344, “Nucleoside conjugates as potential antitumor agents. 2. Synthesis and biological activity of 1-(beta-D-arabinofuranosyl)cytosine conjugates of prednisolone and prednisone” (J Med Chem, 1979).

Columns and labels:
[1] = Metabolic stability in baboon plasma assessed as remaining compound level at 5 umol at 37 degC after 24 hrs by UV analysis; format: ADME, cell-free; conditions: papio anubis, read-out: Stability
How it was run: (§1)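 5 μmol conjugate in 0.5 mL fresh baboon plasma, incubated at 37 °C for 24 h. Intact conjugate and products were separated by paper chromatography with authentic markers.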

[2] = system: L1210; assay: Antitumor activity against mouse L1210 cells allografted in C3D2F1/J mouse assessed as increase in life span at 75 mg/kg, ip qd administered for 5 days relative to control; format: functional; conditions: 120 h, route intraperitoneal
[3] = system: L1210; assay: Cytotoxicity against mouse L1210 cells assessed as growth inhibition measured at 72 hrs by trypan blue exclusion assay; format: functional; conditions: L1210, 72 h, read-out: ED50 (the source's name)
How it was run: (§2)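 L1210 mouse lymphoid leukemia cells seeded at 2–3 × 10⁵ cells/mL in RPMI 1640 + 10% fetal calf serum with compound (from Me2SO stock, final Me2SO 0.5%, compound 100 μM or lower). Viable cells counted by 0.05% Trypan blue exclusion in a hemocytometer at 24, 48, 72 h. Treated/untreated density ratio. ED50 at 72 h interpolated from response curves of three separate experiments.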

[4] = system: Mus musculus; assay: Toxicity in C3D2F1/J mouse allografted with mouse L1210 cells assessed as body weight change at 75 mg/kg, ip qd administered for 5 days measured on day 8 (reference value: 1.81 +/- 0.79 g); format: organism-based; parameters: dose 75 mg/kg, route intraperitoneal; conditions: in vivo, 120 h
[5] = system: Mus musculus; assay: Toxicity in C3D2F1/J mouse allografted with mouse L1210 cells assessed as body weight change at 100 mg/kg, ip qd administered for 5 days measured on day 8 (reference value: 1.81 +/- 0.79 g); format: organism-based; parameters: dose 100 mg/kg, route intraperitoneal; conditions: in vivo, 120 h
[6] = Hydrolytic stability of the compound at 5 umol at pH 8 at 25 degC after 24 hrs by UV analysis in presence of bacterial alkaline phosphatase; format: physicochemical; conditions: isolated protein, pH 8, 24 h
How it was run: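 5 μmol conjugate in Tris-HCl (pH 8.0) with bacterial alkaline phosphatase suspension, 0.5 mL total, incubated at 25 °C for 24 h. Paper chromatography against authentic markers.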

[7] = Hydrolytic stability of the compound assessed as remaining compound level at 5 umol at pH 4.8 at 25 degC after 24 hrs by UV analysis in presence of wheat germ acid phosphatase; format: physicochemical; conditions: read-out: Stability
How it was run: (§3)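 5 μmol conjugate in NaOAc buffer (pH 4.8) with 3 mg crude wheat germ acid phosphatase, 0.5 mL total, held at 25 °C for 24 h. Products were separated by paper chromatography against authentic markers.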

[8] = system: L1210; assay: Antitumor activity against mouse L1210 cells allografted in C3D2F1/J mouse assessed as median survival time at 100 mg/kg, ip qd administered for 5 days (reference value: 9 days); format: functional; conditions: route intraperitoneal
[9] = system: Mus musculus; assay: Toxicity in C3D2F1/J mouse allografted with mouse L1210 cells assessed as body weight change at 25 mg/kg, ip qd administered for 5 days measured on day 8 (reference value: 1.81 +/- 0.79 g); format: organism-based; parameters: dose 25 mg/kg, route intraperitoneal; conditions: in vivo, 120 h
[10] = system: L1210; assay: Antitumor activity against mouse L1210 cells allografted in C3D2F1/J mouse assessed as increase in life span at 100 mg/kg, ip qd administered for 5 days relative to control; format: functional; conditions: 120 h, route intraperitoneal
[11] = Drug degradation assessed as steroid formation at 5 umol at pH 9 after 24 hrs by UV analysis in presence of Crotalus adamanteus 5'-nucleotidase; format: physicochemical; conditions: buffer, pH 9, 24 h
How it was run: (§4)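 Crude Crotalus adamanteus venom: 5 μmol conjugate in Tris-HCl buffer (pH 8.8) with 2.5 mg venom, 0.5 mL total, incubated 37 °C for 24 h. Products were resolved by paper chromatography alongside authentic markers.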

[12] = Drug degradation assessed as ara-C formation at 5 umol at pH 9 after 24 hrs by UV analysis in presence of Crotalus adamanteus 5'-nucleotidase; format: physicochemical; conditions: buffer, pH 9, 24 h; how it was run: as §4
[13] = system: L1210; assay: Antitumor activity against mouse L1210 cells allografted in C3D2F1/J mouse assessed as median survival time at 75 mg/kg, ip qd administered for 5 days (reference value: 9 days); format: functional; conditions: route intraperitoneal
[14] = system: L1210; assay: Antitumor activity against mouse L1210 cells allografted in C3D2F1/J mouse assessed as increase in life span at 50 mg/kg, ip qd administered for 5 days relative to control; format: functional; conditions: 120 h, route intraperitoneal
[15] = system: Mus musculus; assay: Toxicity in C3D2F1/J mouse allografted with mouse L1210 cells assessed as body weight change at 50 mg/kg, ip qd administered for 5 days measured on day 8 (reference value: 1.81 +/- 0.79 g); format: organism-based; parameters: dose 50 mg/kg, route intraperitoneal; conditions: in vivo, 120 h
[16] = system: L1210; assay: Antitumor activity against mouse L1210 cells allografted in C3D2F1/J mouse assessed as increase in life span at 25 mg/kg, ip qd administered for 5 days relative to control; format: functional; conditions: 120 h, route intraperitoneal
[17] = Drug degradation in baboon plasma at 5 umol at 37 degC after 24 hrs by UV analysis; format: ADME, cell-free; conditions: papio anubis, read-out: Drug degradation; how it was run: as §1
[18] = Drug degradation assessed as compound hydrolysis at 5 umol at pH 4.8 at 25 degC after 24 hrs by UV analysis in presence of wheat germ acid phosphatase; format: physicochemical; conditions: read-out: Drug degradation; how it was run: as §3
[19] = system: L1210; assay: Antitumor activity against mouse L1210 cells allografted in C3D2F1/J mouse assessed as median survival time at 50 mg/kg, ip qd administered for 5 days (reference value: 9 days); format: functional; conditions: route intraperitoneal
[20] = system: L1210; assay: Antitumor activity against mouse L1210 cells allografted in C3D2F1/J mouse assessed as median survival time at 25 mg/kg, ip qd administered for 5 days (reference value: 9 days); format: functional; conditions: route intraperitoneal
[21] = system: L1210; assay: Cytotoxicity against mouse L1210 cells assessed as growth inhibition measured at 72 hrs in presence of 5 uM prednisolone by trypan blue exclusion assay; format: functional; conditions: L1210, 72 h, read-out: ED50 (the source's name); how it was run: as §2
[22] = system: L1210; assay: Cytotoxicity against mouse L1210 cells assessed as growth inhibition measured at 72 hrs in presence of 100 uM prednisolone by trypan blue exclusion assay; format: functional; conditions: L1210, 72 h, read-out: ED50 (the source's name); how it was run: as §2
[23] = system: L1210; assay: Antitumor activity against mouse L1210 cells allografted in C3D2F1/J mouse assessed as median survival time at 24.2 mg/kg, ip qd administered for 5 days (reference value: 10 days); format: functional; conditions: route intraperitoneal
[24] = system: Mus musculus; assay: Toxicity in C3D2F1/J mouse allografted with mouse L1210 cells assessed as body weight change at 24.2 mg/kg, ip qd administered for 5 days measured on day 8 (reference value: 1.81 +/- 0.79 g); format: organism-based; parameters: dose 24.2 mg/kg, route intraperitoneal; conditions: in vivo, 120 h
[25] = system: L1210; assay: Antitumor activity against mouse L1210 cells allografted in C3D2F1/J mouse assessed as increase in life span at 24.2 mg/kg, ip qd administered for 5 days relative to control; format: functional; conditions: 120 h, route intraperitoneal

SMILES | remaining at 24 h, 5 umol [1] | ILS at 75 mg/kg [2] | EC50 [3] | Activity [4] | Activity [5] | Stability [6] | remaining at 24 h, 5 umol [7] | MST [8] | Activity [9] | ILS at 100 mg/kg [10] | Drug degradation [11] | Drug degradation [12] | MST [13] | ILS at 50 mg/kg [14] | Activity [15] | ILS at 25 mg/kg [16] | metabolised at 24 h, 5 umol [17] | metabolised at 24 h, 5 umol [18] | MST [19] | MST [20] | other results
C[C@]12C=CC(=O)C=C1CC[C@@H]1[C@@H]2[C@@H](O)C[C@@]2(C)[C@H]1CC[C@]2(O)C(=O)CO[P+]([O-])(O)OC[C@H]1O[C@@H](n2ccc(N)nc2=O)[C@@H](O)[C@@H]1O (some centres undefined) | 44% | 77.8% | 50 nM | -0.71 g | -1.5 g | Stable | 8% | 10.5 days | -0.07 g | 16.7% | 50% | 50% | 16 days | 88.9% | -0.28 g | 72.7% | 39% | 86% | 17 days | 15.5 days | 
C[C@]12C=CC(=O)C=C1CC[C@@H]1[C@@H]2C(=O)C[C@@]2(C)[C@H]1CC[C@]2(O)C(=O)CO[P+]([O-])(O)OC[C@H]1O[C@@H](n2ccc(N)nc2=O)[C@@H](O)[C@@H]1O (some centres undefined) | 74% | 55.6% | 500 nM | -0.75 g | -1.5 g | Stable | 7% | 10 days | -0.14 g | 11.1% | 50% | 50% | 14 days | 100% | -0.3 g | 61.1% | 15% | 88% | 18 days | 14.5 days | 
Nc1ccn([C@@H]2O[C@H](COP(=O)(O)O)[C@@H](O)[C@@H]2O)c(=O)n1 [CYTARABINE 5'-PHOSPHATE] |  |  | 50 nM |  |  |  |  |  |  |  |  |  |  | 0% | -4.32 g |  |  |  | 9 days |  | EC50 [21]: 10 nM; EC50 [22]: 5 nM; MST [23]: 16.5 days; Activity [24]: -3.52 g; ILS at 24.2 mg/kg [25]: 65%
